Test results from ChEMBL document CHEMBL1138153, “N-substituted 4beta-methyl-5-(3-hydroxyphenyl)-7alpha-amidomorphans are potent, selective kappa opioid receptor antagonists” (J Med Chem, 2006).

Columns and labels:
[1] = molecular target: Opioid receptors; delta & kappa (Homo sapiens) (UniProt P41145+P41143); assay: Selectivity for human kappa opioid receptor over human delta opioid receptor; assay type: protein assay
[2] = molecular target: Kappa-type opioid receptor (Homo sapiens) (UniProt P41145); assay: Inhibition of U69,593 stimulated [35S]GTP-gamma-S binding to cloned human kappa opioid receptor expressed in CHO cells; assay type: functional, cell-based
Kappa-type opioid receptor (Homo sapiens), sequence (P41145 whole entry): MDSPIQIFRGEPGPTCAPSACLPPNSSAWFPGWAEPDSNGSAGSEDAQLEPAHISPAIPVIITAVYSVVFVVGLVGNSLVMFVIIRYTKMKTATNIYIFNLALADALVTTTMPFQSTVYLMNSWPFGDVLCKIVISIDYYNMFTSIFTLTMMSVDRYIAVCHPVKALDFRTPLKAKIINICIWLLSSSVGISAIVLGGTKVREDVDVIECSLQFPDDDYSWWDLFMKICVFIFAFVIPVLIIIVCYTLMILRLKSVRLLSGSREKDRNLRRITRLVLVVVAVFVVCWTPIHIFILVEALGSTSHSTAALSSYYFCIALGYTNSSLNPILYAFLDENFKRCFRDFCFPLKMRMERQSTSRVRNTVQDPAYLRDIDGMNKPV
In short: (§1)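 Antagonism measured as a rightward shift of the agonist concentration–response curve for [35S]GTPγS binding in CHO cells expressing the cloned human receptor. Curves were run with and without one fixed concentration of test compound. Ke = [L]/(DR − 1), where [L] is the test compound concentration and DR is the ratio of agonist EC50 with versus without test compound.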

[3] = molecular target: Mu-type opioid receptor (Homo sapiens) (UniProt P35372); assay: Inhibition of DAMGO stimulated [35S]GTP-gamma-S binding to cloned human mu opioid receptor expressed in CHO cells; assay type: functional, cell-based; in short: as §1
Mu-type opioid receptor (Homo sapiens), sequence (P35372 whole entry): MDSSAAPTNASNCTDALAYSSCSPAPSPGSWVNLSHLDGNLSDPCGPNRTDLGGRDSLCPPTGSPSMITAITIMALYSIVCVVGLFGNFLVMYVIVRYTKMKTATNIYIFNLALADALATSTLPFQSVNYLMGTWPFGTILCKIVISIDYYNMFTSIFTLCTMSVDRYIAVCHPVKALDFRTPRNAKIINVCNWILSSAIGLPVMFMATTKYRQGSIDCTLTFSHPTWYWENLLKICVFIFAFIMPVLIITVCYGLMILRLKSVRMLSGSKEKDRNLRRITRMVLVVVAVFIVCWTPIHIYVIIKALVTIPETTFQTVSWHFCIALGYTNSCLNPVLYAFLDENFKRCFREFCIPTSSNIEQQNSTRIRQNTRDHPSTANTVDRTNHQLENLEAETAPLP

[4] = molecular target: Opioid receptors; mu & kappa (Homo sapiens) (UniProt P41145+P35372); assay: Selectivity for human kappa opioid receptor over human mu opioid receptor; assay type: protein assay
Opioid receptors; mu & kappa (Homo sapiens), sequence (P35372 whole entry, looked up): as the sequence (P35372 whole entry) above
Opioid receptors; mu & kappa (Homo sapiens), sequence (P41145 whole entry, looked up): as the sequence (P41145 whole entry) above

[5] = molecular target: Delta-type opioid receptor (Homo sapiens) (UniProt P41143); assay: Inhibition of DPDPE stimulated [35S]GTP-gamma-S binding to cloned human delta opioid receptor expressed in CHO cells; assay type: functional, cell-based; in short: as §1
Delta-type opioid receptor (Homo sapiens), sequence (P41143 whole entry): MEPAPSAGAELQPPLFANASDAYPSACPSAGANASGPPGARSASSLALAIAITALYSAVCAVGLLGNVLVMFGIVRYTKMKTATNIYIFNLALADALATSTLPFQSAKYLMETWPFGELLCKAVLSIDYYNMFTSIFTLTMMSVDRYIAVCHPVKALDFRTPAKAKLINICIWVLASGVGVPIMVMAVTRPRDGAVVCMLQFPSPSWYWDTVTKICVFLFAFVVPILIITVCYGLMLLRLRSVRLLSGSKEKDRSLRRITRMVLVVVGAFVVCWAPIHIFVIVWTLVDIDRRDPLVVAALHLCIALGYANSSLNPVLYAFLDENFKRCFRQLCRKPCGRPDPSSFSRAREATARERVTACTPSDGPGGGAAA

Opioid receptors; delta & kappa (Homo sapiens), sequence (P41143 whole entry, looked up): as the sequence (P41143 whole entry) above
Opioid receptors; delta & kappa (Homo sapiens), sequence (P41145 whole entry, looked up): as the sequence (P41145 whole entry) above

| SMILES | Ratio Ke [1] | Ke [2] [nM] | Ke [3] [nM] | Ratio Ke [4] | Ke [5] [nM] |
| --- | --- | --- | --- | --- | --- |
| CCCCCCN1CC(C)C2(c3cccc(O)c3)CC1C[C@H](NC(=O)CCN1CCc3ccccc3C1)C2 (stereo partly specified) | 725 | 0.2 | 103 | 515 | 145 |
| CC1CN(CCCc2ccco2)C2C[C@H](NC(=O)CCN3CCc4ccccc4C3)CC1(c1cccc(O)c1)C2 (stereo partly specified) | 163 | 0.32 | 35 | 109 | 52 |
| CC1CN(CCCc2ccccc2)C2C[C@H](NC(=O)CCN3CCc4ccc(O)cc4C3)CC1(c1cccc(O)c1)C2 (stereo partly specified) | 689 | 0.09 | 52 | 578 | 62 |
| COc1cc2c(cc1OC)CN(CCC(=O)N[C@H]1CC3CC(c4cccc(O)c4)(C1)C(C)CN3CCCc1ccccc1)CC2 (single isomer, unassigned; (-)) | 74 | 0.54 | 218 | 404 | 40 |
| CC1CN(CCCc2ccccc2)C2C[C@H](NC(=O)CCN3CCc4cc(O)ccc4C3)CC1(c1cccc(O)c1)C2 (stereo partly specified) | 107 | 0.3 | 26 | 87 | 32 |
| CC(C)[C@@H](CN1CC[C@@](C)(c2cccc(O)c2)[C@@H](C)C1)NC(=O)[C@H]1Cc2ccc(O)cc2CN1 |  | 0.02 |  |  |  |
| CC1CN(CCCc2ccccc2)C2C[C@H](NC(=O)CCN3CCN(C)CC3)CC1(c1cccc(O)c1)C2 (stereo partly specified) | 214 | 0.87 | 82 | 94 | 186 |
| COc1ccc2c(c1)CCN(CCC(=O)N[C@H]1CC3CC(c4cccc(O)c4)(C1)C(C)CN3CCCc1ccccc1)C2 (stereo partly specified) | 350 | 0.12 | 261 | 2180 | 42 |
| Cc1ccccc1CCCN1CC(C)C2(c3cccc(O)c3)CC1C[C@H](NC(=O)CCN1CCc3ccccc3C1)C2 (stereo partly specified) | 100 | 0.2 | 41 | 205 | 20 |
| COc1ccc2c(c1)CN(CCC(=O)N[C@H]1CC3CC(c4cccc(O)c4)(C1)C(C)CN3CCCc1ccccc1)CC2 (stereo partly specified) | 125 | 0.28 | 28 | 100 | 35 |
| CC1CCN(CCC(=O)N[C@H]2CC3CC(c4cccc(O)c4)(C2)C(C)CN3CCCc2ccccc2)CC1 (stereo partly specified) | 666 | 0.47 | 176 | 374 | 313 |
| CC1CN(CCCc2ccccc2)C2C[C@H](NC(=O)CCN3CCCCC3)CC1(c1cccc(O)c1)C2 (stereo partly specified) | 138 | 0.24 | 42 | 175 | 33 |
| Cc1ccccc1CCN1CC(C)C2(c3cccc(O)c3)CC1C[C@H](NC(=O)CCN1CCc3ccccc3C1)C2 (stereo partly specified) | 625 | 0.04 | 28 | 700 | 25 |
| CC1CN(CCCc2ccccc2)C2C[C@H](NC(=O)CCN3CCOCC3)CC1(c1cccc(O)c1)C2 (stereo partly specified) | 35 | 2.2 | 259 | 118 | 77 |
| CC1CN(CCCc2ccsc2)C2C[C@H](NC(=O)CCN3CCc4ccccc4C3)CC1(c1cccc(O)c1)C2 (stereo partly specified) | 26 | 1.1 | 52 | 47 | 29 |
| CC1CN(CCCc2ccccc2)C2C[C@H](NC(=O)CCN3CCc4c(O)cccc4C3)CC1(c1cccc(O)c1)C2 (stereo partly specified) | 357 | 0.07 | 4.6 | 66 | 25 |
| CC1CN(CCCc2cccs2)C2C[C@H](NC(=O)CCN3CCc4ccccc4C3)CC1(c1cccc(O)c1)C2 (stereo partly specified) | 11 | 1.8 | 25 | 14 | 19 |
| Cc1ccccc1CN1CC(C)C2(c3cccc(O)c3)CC1C[C@H](NC(=O)CCN1CCc3ccccc3C1)C2 (stereo partly specified) | > 82 | 6.1 | > 500 | > 82 | > 500 |
| CC1CN(CCCc2ccccc2)C2C[C@H](NC(=O)CCN3CCc4ccccc4C3)CC1(c1cccc(O)c1)C2 (stereo partly specified) | 144 | 0.09 | 48 | 533 | 13 |
